For assay [1], the system named is Pseudomonas aeruginosa. The assay is described as follows: Potentiation of moxifloxacin-induced antibiotic activity against Pseudomonas aeruginosa PAO1 assessed as MIC fold reduction at 8 ug/ml after 18 hrs by microbroth dilution method. The class given is functional. To be noted: dose 8 µg/ml.
In assay [2] the test system is Pseudomonas aeruginosa. Briefly: Antibacterial activity against MDR clinical isolate Pseudomonas aeruginosa PA108590 assessed as reduction in bacterial growth after 18 hrs by microbroth dilution method. The class given is functional. Put shortly: (§1)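 CLSI broth microdilution. Overnight cultures were adjusted in saline to 0.5 McFarland, diluted 1:50 in Mueller-Hinton broth (MHB), and inoculated at about 5 × 10^5 CFU/mL. Agents were 2-fold serially diluted in MHB, mixed 1:1 with inoculum, and held at 37 °C for 18 h. MIC was the lowest concentration with no visible turbidity, confirmed at 590 nm.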

Assay [3] has as its system Pseudomonas aeruginosa. The assay is described as follows: Antibacterial activity against colistin-resistant clinical isolate Pseudomonas aeruginosa PA101243 assessed as reduction in bacterial growth after 18 hrs by microbroth dilution method. The class given is functional. Put shortly: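 Broth microdilution per CLSI in Mueller-Hinton broth (MHB). Overnight cultures were adjusted to 0.5 McFarland in saline, diluted 1:50 in MHB, and added at about 5 × 10^5 CFU/mL final to equal volumes of 2-fold serial dilutions of agent. Incubation was 18 h at 37 °C. MIC was the lowest concentration with no visible turbidity, confirmed by absorbance at 590 nm.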

Assay [4] deals with Enterobacter cloacae. The assay is described as follows: Antibacterial activity against Enterobacter cloacae 117029 assessed as reduction in bacterial growth after 18 hrs by microbroth dilution method. The class given is functional. Put shortly:
(§2)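 CLSI microbroth dilution in MHB. Overnight cultures were adjusted to 0.5 McFarland in saline, diluted 1:50, and inoculated at about 5 × 10^5 CFU/mL. Agents were 2-fold serially diluted and incubated 18 h at 37 °C. MIC is the lowest concentration without visible turbidity, confirmed by absorbance at 590 nm. Medium with and without cells served as controls.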

Assay [5] concerns Pseudomonas aeruginosa. The assay is described as follows: Potentiation of rifampicin-induced antibiotic activity against Pseudomonas aeruginosa PAO1 assessed as MIC fold reduction at 8 ug/ml after 18 hrs by microbroth dilution method. The class given is functional. To be noted: dose 8 µg/ml.
The test system of assay [6] is Pseudomonas aeruginosa. The assay is described as follows: Antibacterial activity against MDR clinical isolate Pseudomonas aeruginosa PA259 assessed as reduction in bacterial growth after 18 hrs by microbroth dilution method. The class given is functional. An outline of the steps: as §1
The subject of assay [7] is Pseudomonas aeruginosa. Briefly: Potentiation of ceftolozane-induced antibiotic activity against MDR clinical isolate Pseudomonas aeruginosa PA264 assessed as MIC fold reduction at 8 ug/ml after 18 hrs by microbroth dilution method. The class given is functional, organism-based. To be noted: dose 8.0 µg/ml. An outline of the steps: (§3)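 Adjuvant held at a fixed 8 μg/mL while the antibiotic was 2-fold serially diluted in Mueller-Hinton broth (MHB), per CLSI microbroth dilution. Overnight cultures were adjusted in saline to 0.5 McFarland, then diluted 1:50 in MHB to about 5 × 10^5 CFU/mL final, and incubated 18 h at 37 °C. MIC was the lowest concentration with no visible turbidity, confirmed at 590 nm. Fold potentiation = MIC alone / MIC with adjuvant.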

The test system of assay [8] is Acinetobacter baumannii. The assay is described as follows: Potentiation of chloamphenicol-induced antibiotic activity against Acinetobacter baumannii ATCC 17978 assessed as MIC fold reduction at 8 ug/ml after 18 hrs by microbroth dilution method. To be noted: dose 8 µg/ml. The class given is functional. An outline of the steps:
as §3

In assay [9] the test system is Pseudomonas aeruginosa. The assay is described as follows: Potentiation of cefiderocol-induced antibiotic activity against MDR clinical isolate Pseudomonas aeruginosa PA259 assessed as MIC fold reduction at 8 ug/ml after 18 hrs by microbroth dilution method. As to conditions: dose 8 µg/ml.
Assay [10] has as its system Pseudomonas aeruginosa. Briefly: Potentiation of cefiderocol-induced antibiotic activity against MDR clinical isolate Pseudomonas aeruginosa PA260 assessed as MIC fold reduction at 8 ug/ml after 18 hrs by microbroth dilution method. The class given is functional, organism-based. To be noted: dose 8.0 µg/ml. Put shortly:
(§4)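 Initial screen in MHB using a fixed 8 μg mL−1 of adjuvant combined with each antibiotic under 2-fold dilution. Broth microdilution used about 5 × 10^5 CFU/mL at 37 °C for 18 h, with visible turbidity read and confirmed at 590 nm. Fold-potentiation = antibiotic MIC alone ÷ antibiotic MIC with adjuvant.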

For assay [11], the system named is Pseudomonas aeruginosa. Briefly: Antibacterial activity against MDR clinical isolate Pseudomonas aeruginosa PA108590 assessed as potentiation of cefiderocol antibacterial activity by measuring FIC index after 18 hrs by microbroth dilution method. The class given is functional. An outline of the steps:
(§5)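 Checkerboard in MHB (iron-replete, not iron-depleted CAMHB). Cefiderocol was 2-fold serially diluted along one axis and the adjuvant along the other. Inoculum was 0.5 McFarland diluted 1:50, about 5 × 10^5 CFU/mL final. Incubation was 18 h at 37 °C, with turbidity read visually and confirmed at 590 nm. FIC was the MIC in combination over the MIC alone for each agent, and the FIC index was their sum. Cut-offs were ≤0.5 synergy, >0.5–4 additive, >4 antagonism.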

Assay [12] relates to Pseudomonas aeruginosa. Briefly: Potentiation of aztreonam-induced antibiotic activity against Pseudomonas aeruginosa PAO1 assessed as MIC fold reduction at 8 ug/ml after 18 hrs by microbroth dilution method. The class given is functional. As to conditions: dose 8 µg/ml. An outline of the steps:
as §4

In assay [13] the test system is Pseudomonas aeruginosa. The assay is described as follows: Antibacterial activity against MDR clinical isolate Pseudomonas aeruginosa PA259 assessed as potentiation of cefiderocol antibacterial activity by measuring FIC index after 18 hrs by microbroth dilution method. The class given is functional. Put shortly: (§6)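 Checkerboard in MHB. Cefiderocol was 2-fold serially diluted along one axis and the adjuvant along the other. Inoculum was prepared from 0.5 McFarland saline suspensions diluted 1:50 in MHB, giving about 5 × 10^5 CFU/mL final. Plates ran 18 h at 37 °C, with turbidity confirmed at 590 nm. FIC = combination MIC ÷ MIC alone for each agent, and FIC index = sum of both. Interpretation: ≤0.5 synergy, >0.5–4 additive, >4 antagonism.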

Assay [14] relates to Klebsiella pneumoniae. Briefly: Antibacterial activity against Klebsiella pneumoniae KP113254 assessed as reduction in bacterial growth after 18 hrs in presence of cefiderocol by microbroth dilution method. The class given is functional. An outline of the steps:
as §6

For assay [15], the system named is Pseudomonas aeruginosa. The assay is described as follows: Antibacterial activity against MDR clinical isolate Pseudomonas aeruginosa PA100036 assessed as potentiation of cefiderocol antibacterial activity by measuring FIC index after 18 hrs by microbroth dilution method. The class given is functional. An outline of the steps:
as §5

The subject of assay [16] is Enterobacter cloacae. The assay is described as follows: Antibacterial activity against Enterobacter cloacae 121187 assessed as reduction in bacterial growth after 18 hrs by microbroth dilution method. The class given is functional. Put shortly: as §2
For assay [17], the system named is Escherichia coli. Briefly: Potentiation of cotrimoxazole-induced antibiotic activity against Escherichia coli ATCC 25922 assessed as MIC fold reduction at 8 ug/ml after 18 hrs by microbroth dilution method. The class given is functional. As to conditions: dose 8 µg/ml. Put shortly:
as §3

Assay [18] relates to Acinetobacter baumannii. Briefly: Antibacterial activity against Acinetobacter baumannii LAC-4 assessed as reduction in bacterial growth after 18 hrs by microbroth dilution method. The class given is functional. An outline of the steps: as §2
For assay [19], the system named is Escherichia coli. Briefly: Potentiation of ceftolozane-induced antibiotic activity against Escherichia coli ATCC 25922 assessed as MIC fold reduction at 8 ug/ml after 18 hrs by microbroth dilution method. To be noted: dose 8 µg/ml. The class given is functional. An outline of the steps: as §3
Assay [20] has as its system Pseudomonas aeruginosa. Briefly: Potentiation of moxifloxacin-induced antibiotic activity against Pseudomonas aeruginosa PA260 assessed as MIC fold reduction in ID-CAMHB condition at 8 ug/ml after 18 hrs by microbroth dilution method. The class given is functional, organism-based. As to conditions: dose 8.0 µg/ml.
Assay [21] concerns Pseudomonas aeruginosa. Briefly: Antibacterial activity against MDR clinical isolate Pseudomonas aeruginosa PA109084 assessed as reduction in bacterial growth after 18 hrs by microbroth dilution method. The class given is functional. Put shortly:
as §1

The subject of assay [22] is Pseudomonas aeruginosa. Briefly: Antibacterial activity against MDR clinical isolate Pseudomonas aeruginosa PA260 assessed as potentiation of cefiderocol antibacterial activity by measuring FIC index after 18 hrs by microbroth dilution method. The class given is functional. Put shortly: as §6
In assay [23] the test system is Pseudomonas aeruginosa. The assay is described as follows: Potentiation of moxifloxacin-induced antibiotic activity against Pseudomonas aeruginosa PA263 assessed as MIC fold reduction in ID-CAMHB condition at 8 ug/ml after 18 hrs by microbroth dilution method. The class given is functional, organism-based. As to conditions: dose 8.0 µg/ml.

Activity calls are given as the source filed them.

Turning to `NC[C@H]1O[C@H](O[C@H]2[C@H](OCCCCc3cn(-c4ccc(NC(=O)c5cc(Cl)ccc5O)cc4)nn3)[C@@H](O[C@H]3O[C@H](CO)[C@@H](O)[C@H](N)[C@H]3O)[C@H](N)C[C@@H]2N)[C@H](N)C[C@@H]1O`, the “fold change (FC)” value in assay [1] stood at 4; in [5], 4; in assay [8], 4; in assay [9], 32; in assay [12], 4; in assay [17], 4. Moreover, the “fold change (FC)” value in assay [19] amounted to 4. In addition, the MIC is over 128 µg/mL in assay [2]; over 128 µg/mL in [3]; over 128 µg/mL in assay [4]; over 128 µg/mL in assay [6]; 1 µg/mL in [14]; over 128 µg/mL in [16]. For the same compound, the MIC in assay [18] and in [21] was over 128 µg/mL each time. The result in assay [7], in assay [10], in [20] and in assay [23] was Active. Further, the FIC in assay [11] came to 0.016; in assay [13], 0.031; in assay [15], 1; in assay [22], 0.063.
